{"data": "Published values from different studies", "target": "Serine/threonine-protein kinase VRK2 (VRK2, Homo sapiens, UniProt Q86Y07)", "note": "Each line is one published result; the experiments were not run side by side."}
{"Compound": "Nc1ncnc2occ(-c3ccc(NC(=O)Nc4cc(C(F)(F)F)ccc4F)cc3)c12", "observed": "cell-free assay", "mode": "inhibitor", "tested at": "20 µM", "endpoint": "remaining signal", "result": "2.4%"}
{"Compound": "Cn1c2c(c3ccc(Cl)c(Cl)c31)C(C#N)C1(CCOCC1)NC2=O (centres unmarked)", "observed": "thermal stability", "technique": "DSF", "tested at": "10 µM", "endpoint": "ΔTm", "result": "0 °C"}
{"Compound": "COc1cc(Cl)c(C(=O)N[C@@H](CN[C@H]2CC[C@@H](N)CC2)Cc2ccc(C#N)cc2)cc1-c1ccc(CN[C@H](C)c2ccc(C)cc2)o1", "observed": "enzyme activity", "mode": "inhibitor", "tested at": "1 µM", "endpoint": "remaining activity", "result": "91%"}
{"Compound": "CN1CC(Oc2cnc(C#N)cc2-c2ccn3nc(NC(=O)C4CC4)cc3c2)C1", "observed": "enzyme activity", "mode": "inhibitor", "tested at": "1 µM", "endpoint": "inhibition", "result": "-9%"}
{"Compound": "Cc1ccc(NC(=O)c2ccc(C)c(C(F)(F)F)c2)cc1C#Cc1nn(C2CCC(O)CC2)c2ncnc(N)c12 (centres unmarked)", "observed": "cell-free assay", "tested at": "10 µM", "endpoint": "remaining signal", "result": "85%"}
{"Compound": "CN(C)C(=O)Cn1cc(-c2nc([C@@](C)(c3ccc(-c4cnc(N)nc4)cc3)C3CC3)no2)cn1", "observed": "cell-free assay", "technique": "competition with immobilised ligand", "tested at": "1 µM", "endpoint": "remaining binding", "result": "92%"}
{"Compound": "Cn1c2c(c3ccc(Cl)c(Cl)c31)C(C#N)C1(CCCC1)NC2=O (centres unmarked)", "observed": "thermal stability", "technique": "DSF", "tested at": "10 µM", "endpoint": "ΔTm", "result": "-0.2 °C"}
{"Compound": "CCN(CC)CCNC(=O)c1c(C)[nH]c(/C=C2\\C(=O)Nc3ccc(F)cc32)c1C", "observed": "enzyme activity", "mode": "inhibitor", "tested at": "0.3 µM", "endpoint": "inhibition", "result": "-19%"}
{"Compound": "COc1ccc2c(O[C@@H]3C[C@H]4C(=O)N[C@]5(C(=O)O)CC5/C=C\\CCCCC[C@H](NC(=O)OC5CCCC5)C(=O)N4C3)cc(-c3csc(NC(=O)C(C)C)n3)nc2c1C (some centres unmarked)", "observed": "cell-free assay", "technique": "competition with immobilised ligand", "tested at": "1 µM", "endpoint": "remaining binding", "result": "79%"}
{"Compound": "CNC(=O)c1cc(Oc2ccc(NC(=O)Nc3ccc(Cl)c(C(F)(F)F)c3)cc2)ccn1", "observed": "enzyme activity", "mode": "inhibitor", "tested at": "0.3 µM", "endpoint": "inhibition", "result": "-15%"}
{"Compound": "CC(C)(O)[C@H]1CC[C@H](Nc2ccc3ncc(-c4cccc(C(F)(F)F)c4)n3n2)CC1", "observed": "enzyme activity", "mode": "inhibitor", "tested at": "1 µM", "endpoint": "remaining activity", "result": "81.2%"}
{"Compound": "CS(=O)(=O)N1CCCC(NC(=O)[C@H](CCC2CCCCC2)NC(=O)c2ccc(CNC(=O)c3cnc4ccccn34)cc2)C1 (some centres unmarked)", "observed": "cell-free assay", "technique": "competition with immobilised ligand", "tested at": "0.1 µM", "endpoint": "remaining binding", "result": "76%"}
{"Compound": "CCN1CCC2(CC1)NC(=O)c1c(c3ccc(Cl)c(Cl)c3n1C)C2C#N (racemic)", "observed": "thermal stability", "technique": "DSF", "tested at": "10 µM", "endpoint": "ΔTm", "result": "0.1 °C"}
{"Compound": "C[C@H](c1ccc(F)cc1)N(Cc1cccc(C(=O)O)c1)C(=O)c1cnc2ccccc2c1", "observed": "cell-free assay", "technique": "competition with immobilised ligand", "tested at": "1 µM", "endpoint": "remaining binding", "result": "100%"}
{"Compound": "Cc1ccc(Nc2nccc(N(C)c3ccc4c(C)n(C)nc4c3)n2)cc1S(N)(=O)=O", "observed": "enzyme activity", "mode": "inhibitor", "tested at": "0.3 µM", "endpoint": "inhibition", "result": "-16%"}
{"Compound": "c1ccc(N2CCN(Cc3nc4ccccc4[nH]3)CC2)nc1", "observed": "binding", "technique": "competition with immobilised ligand", "tested at": "1 µM", "endpoint": "remaining binding", "result": "100%"}
{"Compound": "Cn1c2c(c3ccc(Cl)c(Cl)c31)C(C#N)C1(CCNCC1)NC2=O (racemic)", "observed": "thermal stability", "technique": "DSF", "tested at": "10 µM", "endpoint": "ΔTm", "result": "0.3 °C"}
{"Compound": "FC(F)(F)c1ccc2c(c1)nc(-c1cccnc1)n2C1CC1", "observed": "cell-free assay", "technique": "competition with immobilised ligand", "tested at": "1 µM", "endpoint": "remaining binding", "result": "100%"}
{"Compound": "Cn1c2c(Cl)c(Cl)ccc2c2cc[nH]c(=O)c21", "observed": "thermal stability", "technique": "DSF", "tested at": "10 µM", "endpoint": "ΔTm", "result": "0 °C"}
{"Compound": "Cc1cnc(NC2CCOCC2)nc1-n1cnc(C(=O)NC(CN)c2cc(F)cc(Cl)c2)c1 (centres unmarked)", "observed": "enzyme activity", "mode": "inhibitor", "technique": "radiometric", "tested at": "1 µM", "endpoint": "remaining activity", "result": "99%"}
{"Compound": "CC(C)(C)c1nc2c(s1)c1nc(N)ncc1c1ccc(NS(=O)(=O)c3c(F)cccc3F)c(F)c12", "observed": "enzyme activity", "mode": "inhibitor", "technique": "radiometric", "tested at": "1 µM", "endpoint": "remaining activity", "result": "116%"}
{"Compound": "CO[C@@H](C)c1c(Nc2ccc([C@H](N(C)C(=O)C3CCS(=O)(=O)CC3)C(F)(F)F)cc2)cnc2cc(Cl)nn12", "observed": "cell-free assay", "technique": "competition with immobilised ligand", "tested at": "1 µM", "endpoint": "remaining binding", "result": "100%"}
{"Compound": "CCC1(CC)NC(=O)c2c(c3ccc(Cl)c(Cl)c3n2C)C1C#N (centres unmarked)", "observed": "thermal stability", "technique": "DSF", "tested at": "10 µM", "endpoint": "ΔTm", "result": "0.1 °C"}
